Experimental data taken from ChEMBL document CHEMBL1130383, “Anesthetic activity of novel water-soluble 2 beta-morpholinyl steroids and their modulatory effects at GABAA receptors” (J Med Chem, 1997).

Columns and labels:
[1] = target: GABA-A receptor; anion channel (Bos taurus) (UniProt P10063+P08220+P20237+P08219+P10064+P22300); assay: Concentration required to potentiate GABA-evoked currents in voltage-clamped bovine chromaffin cells by 300%; format: functional
Summary of the method: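 Adult bovine chromaffin cells, primary culture, recorded 4 h to 2 days after plating. Whole-cell patch clamp, continuous superfusion with 140 mM NaCl, 2.8 mM KCl, 2 mM MgCl2, 1 mM CaCl2, 10 mM HEPES (pH 7.2). CsCl-based pipette solution, room temperature (18–22 °C). Currents filtered at 500 Hz. Steroid concentration enhancing the GABA-evoked response by 300% of control was interpolated; mean ± SEM of N cells.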

Mus musculus = assay: Hypnotic dose was determined by observing loss of righting reflex for a minimum period of 30 sec in 50% of treated mice after i.v. administration.; format: functional
Summary of the method: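 Male CFLP mice (25–35 g), tested in the light period. Groups of eight received an i.v. lateral tail vein injection over 10 s (10 mL kg-1) on a μmol/kg dose series, e.g. 2–16, with extra doses added. Vehicle was saline for amine salts; standards were in HPCD/saline, emulsion or saline. HD50 with 95% confidence limits was obtained by probit analysis of the fraction showing LRR ≥30 s.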

[2] = target: GABA-A receptor; anion channel; assay: The concentration required to inhibit 50% of binding of [35S]TBPS to Gamma-aminobutyric acid A receptor to rat whole brain membranes.; format: cell membranes

With `CC(=O)[C@H]1CC[C@H]2[C@@H]3CC[C@H]4C[C@H](O)[C@@H](N5CCOCC5)C[C@]4(C)[C@H]3CC[C@]12C` the POT [1] was 215 nM and the HD50 (Mus musculus) was 22.2 µM/kg.
`CC1(C)CN([C@H]2C[C@@]3(C)[C@@H](CC[C@H]4[C@@H]5CC[C@H](C(=O)CO)[C@@]5(C)CC(=O)[C@@H]43)C[C@@H]2O)CCO1` showed a POT [1] of 4400 nM, an IC50 [2] of 5590 nM and an HD50 (Mus musculus) of 42.3 µM/kg.
With `CCC[C@H]1CN([C@H]2C[C@@]3(C)[C@@H](CC[C@H]4[C@@H]5CC[C@H](C(C)=O)[C@@]5(C)CC(=O)[C@@H]43)C[C@@H]2O)CCO1` the IC50 [2] was 948 nM and the HD50 (Mus musculus) was 10.8 µM/kg.
For `CCCCC1(CCCC)CN([C@H]2C[C@@]3(C)[C@@H](CC[C@H]4[C@@H]5CC[C@H](C(C)=O)[C@@]5(C)CC(=O)[C@@H]43)C[C@@H]2O)CCO1`, the IC50 [2] was 53 nM and the HD50 (Mus musculus) was 31.1 µM/kg.
`CC[C@@H]1CN([C@H]2C[C@@]3(C)[C@@H](CC[C@@H]4[C@@H]3CC[C@]3(C)[C@@H](C(C)=O)CC[C@@H]43)C[C@@H]2O)CCO1` showed an IC50 [2] of 910 nM and an HD50 (Mus musculus) of 11.2 µM/kg.
`CC(=O)[C@H]1CC[C@H]2[C@@H]3CC[C@H]4C[C@H](O)[C@@H](N5CCO[C@H](CC(C)C)C5)C[C@]4(C)[C@H]3C(=O)C[C@]12C` was tested, and the IC50 [2] was 53 nM and the HD50 (Mus musculus) was 6.5 µM/kg.
`CC(=O)[C@H]1CC[C@H]2[C@@H]3CC[C@H]4C[C@H](O)[C@@H](N5CCO[C@@H](C)C5)C[C@]4(C)[C@H]3CC[C@]12C` gave an IC50 [2] of 424 nM and an HD50 (Mus musculus) of 29 µM/kg.
In the case of `CC(=O)[C@H]1CC[C@H]2[C@@H]3CC[C@H]4C[C@H](O)[C@@H](N5CCO[C@H](C)C5)C[C@]4(C)[C@H]3C(=O)C[C@]12C`, the IC50 [2] is reported as 1140 nM and the HD50 (Mus musculus) is reported as 17 µM/kg.
With `CC(=O)[C@H]1CC[C@H]2[C@@H]3CC[C@H]4C[C@H](O)[C@@H](N5CCOC(C)(C)C5)C[C@]4(C)[C@H]3C(=O)C[C@]12C` the POT [1] was 700 nM and the HD50 (Mus musculus) was 9.8 µM/kg.
For `CC1(C)CN([C@H]2C[C@@]3(C)[C@@H](CC[C@H]4[C@@H]5CC[C@H](C(=O)CN=[N+]=[N-])[C@@]5(C)CC(=O)[C@@H]43)C[C@@H]2O)CCO1`, the IC50 [2] was 2170 nM and the HD50 (Mus musculus) was 10.7 µM/kg.
`C[C@]12CC[C@@H](O)C[C@@H]1CC[C@@H]1[C@@H]2CC[C@]2(C)[C@@H](C(=O)CO)CC[C@@H]12` showed a POT [1] of 300 nM, an IC50 [2] of 220 nM and an HD50 (Mus musculus) of 18.5 µM/kg.
`CC(=O)[C@H]1CC[C@H]2[C@@H]3CC[C@H]4C[C@H](O)[C@@H](N5CCO[C@@H](Cc6ccccc6)C5)C[C@]4(C)[C@H]3C(=O)C[C@]12C` was tested, and the IC50 [2] was 100 nM and the HD50 (Mus musculus) was 12.8 µM/kg.
`CC(=O)[C@H]1CC[C@H]2[C@@H]3CC[C@H]4C[C@H](O)[C@@H](N5C[C@@H](C)O[C@@H](C)C5)C[C@]4(C)[C@H]3CC[C@]12C` was tested, and the HD50 (Mus musculus) was 26 µM/kg.
`CCC[C@@H]1CN([C@H]2C[C@@]3(C)[C@@H](CC[C@H]4[C@@H]5CC[C@H](C(C)=O)[C@@]5(C)CC(=O)[C@@H]43)C[C@@H]2O)CCO1` was tested, and the IC50 [2] was 142 nM and the HD50 (Mus musculus) was 6.4 µM/kg.
For `CC(=O)[C@H]1CC[C@H]2[C@@H]3CC[C@H]4C[C@H](O)[C@@H](N5CCO[C@H](Cc6ccccc6)C5)C[C@]4(C)[C@H]3C(=O)C[C@]12C`, the IC50 [2] was 131 nM and the HD50 (Mus musculus) was 12.6 µM/kg.
`C[C@]12C[C@H](N3CCOCC3)[C@@H](O)C[C@@H]1CC[C@H]1[C@@H]3CC[C@H](C(=O)CO)[C@@]3(C)CC(=O)[C@@H]12` was tested, and the IC50 [2] was 1160 nM and the HD50 (Mus musculus) was 198.2 µM/kg.
`CCO[C@H]1C[C@@]2(C)[C@@H](CC[C@@H]3[C@@H]2[C@H](N(C)C)C[C@]2(C)[C@@H](C(C)=O)CC[C@@H]32)C[C@@H]1O` [MINAXOLONE] was tested, and the HD50 (Mus musculus) was 7.3 µM/kg.
`CC(=O)[C@H]1CC[C@H]2[C@@H]3CC[C@H]4C[C@H](O)[C@@H](N5CCSCC5)C[C@]4(C)[C@H]3CC[C@]12C` showed an HD50 (Mus musculus) of 40.5 µM/kg.
Work on `CC[C@H]1CN([C@H]2C[C@@]3(C)[C@@H](CC[C@H]4[C@@H]5CC[C@H](C(C)=O)[C@@]5(C)CC(=O)[C@@H]43)C[C@@H]2O)CCO1` yielded an IC50 [2] of 1490 nM and an HD50 (Mus musculus) of 15.1 µM/kg.
`CC1(C)CN([C@H]2C[C@@]3(C)[C@@H](CC[C@H]4[C@@H]5CC[C@H](C(=O)CSC#N)[C@@]5(C)CC(=O)[C@@H]43)C[C@@H]2O)CCO1` gave an IC50 [2] of 316 nM and an HD50 (Mus musculus) of 10 µM/kg.
Work on `C[C@]12C[C@H](N3CCOCC3)[C@@H](O)C[C@@H]1CC[C@@H]1[C@@H]2CC[C@]2(C)[C@@H](C(=O)CBr)CC[C@@H]12` yielded an IC50 [2] of 148 nM and an HD50 (Mus musculus) of 22.8 µM/kg.
In the case of `CC(=O)OCC(=O)[C@H]1CC[C@H]2[C@@H]3CC[C@H]4C[C@H](O)[C@@H](N5CCOC(C)(C)C5)C[C@]4(C)[C@H]3CC[C@]12C`, the IC50 [2] is reported as 387 nM and the HD50 (Mus musculus) is reported as 16.9 µM/kg.
Work on `CC(=O)[C@H]1CC[C@H]2[C@@H]3CC[C@H]4C[C@H](O)[C@@H](N5CCSCC5)C[C@]4(C)[C@H]3C(=O)C[C@]12C` yielded an IC50 [2] of 1390 nM and an HD50 (Mus musculus) of 20 µM/kg.
`CC(=O)[C@H]1CC[C@H]2[C@@H]3CC[C@H]4C[C@H](O)CC[C@]4(C)[C@H]3C(=O)C[C@]12C` [ALFAXALONE] gave a POT [1] of 700 nM and an HD50 (Mus musculus) of 6.3 µM/kg.
Work on `CC[C@H]1CN([C@H]2C[C@@]3(C)[C@@H](CC[C@@H]4[C@@H]3CC[C@]3(C)[C@@H](C(C)=O)CC[C@@H]43)C[C@@H]2O)CCO1` yielded an HD50 (Mus musculus) of 22.7 µM/kg.
In the case of `CC(=O)[C@H]1CC[C@H]2[C@@H]3CC[C@H]4C[C@H](O)[C@@H](N5CC(C)(C)OC(C)(C)C5)C[C@]4(C)[C@H]3C(=O)C[C@]12C`, the IC50 [2] is reported as 127 nM and the HD50 (Mus musculus) is reported as 8.3 µM/kg.
`CC(=O)[C@H]1CC[C@H]2[C@@H]3CC[C@H]4C[C@H](O)[C@@H](N5CCSC(C)(C)C5)C[C@]4(C)[C@H]3CC[C@]12C` was tested, and the IC50 [2] was 115 nM and the HD50 (Mus musculus) was 51.9 µM/kg.
`CC(=O)[C@H]1CC[C@H]2[C@@H]3CC[C@H]4C[C@H](O)[C@@H](N5CCOC(c6ccccc6)(c6ccccc6)C5)C[C@]4(C)[C@H]3C(=O)C[C@]12C` gave an IC50 [2] of 497 nM and an HD50 (Mus musculus) of 49.9 µM/kg.
`CC(=O)SCC(=O)[C@H]1CC[C@H]2[C@@H]3CC[C@H]4C[C@H](O)[C@@H](N5CCOCC5)C[C@]4(C)[C@H]3CC[C@]12C` gave an IC50 [2] of 235 nM and an HD50 (Mus musculus) of 33.8 µM/kg.
Compound `CCC1(CC)CN([C@H]2C[C@@]3(C)[C@@H](CC[C@H]4[C@@H]5CC[C@H](C(C)=O)[C@@]5(C)CC(=O)[C@@H]43)C[C@@H]2O)CCO1` has an IC50 [2] of 79 nM and an HD50 (Mus musculus) of 12 µM/kg.
For `CC(=O)[C@H]1CC[C@H]2[C@@H]3CC[C@H]4C[C@H](O)[C@@H](N5CC(C)(C)SC(C)(C)C5)C[C@]4(C)[C@H]3C(=O)C[C@]12C`, the IC50 [2] was 231 nM and the HD50 (Mus musculus) was 61.8 µM/kg.
